One compound from ChEMBL document CHEMBL4706526, “The HIV-1 maturation inhibitor, EP39, interferes with the dynamic helix-coil equilibrium of the CA-SP1 junction of Gag” (Eur J Med Chem, 2020) can be followed below.

Calls of active or inactive are those of the source. The calls are words filed in the database; no cut-off is given here.

Usually Kd stands for the equilibrium constant for the complex coming apart. The low end stands for higher affinity, the high end for lower affinity.

The nature of experiment [1]: Binding affinity to HIV-1NL4-3 15N-labeled C-terminal domain CA-SP1-NC at M235 residue cleavage site of Gag-Pol protein harboring W184A/M185A mutant expressed in Escherichia coli by 1H-15N SOFAST-HMQC spectroscopic analysis. On the set-up: species or system Human immunodeficiency virus 1. An outline of the steps:
(§1)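 300 μM 15N-labelled CA-CTD(W184A/M185A)-SP1-NC in acetate buffer (25 mM Na acetate pH 6.5, 25 mM NaCl, 0.1 mM ZnCl2, 0.1 mM 2-mercaptoethanol, 10% D2O), 303 K, 600 MHz with cryoprobe. Ligand added from ~60 mM DMSO-d6 stock; reference 1H-15N SOFAST-HMQC recorded first. Per-residue Kd from non-linear fit of chemical shift perturbation vs ligand concentration, one-site model plus linear non-specific term.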

The nature of experiment [2]: Binding affinity to HIV-1NL4-3 15N-labeled C-terminal domain CA-SP1-NC at E233 residue cleavage site of Gag-Pol protein harboring W184A/M185A mutant expressed in Escherichia coli by 1H-15N SOFAST-HMQC spectroscopic analysis. On the set-up: species or system Human immunodeficiency virus 1. A digest of the protocol:
as §1

The subject of experiment [3] is Human immunodeficiency virus 1. The experiment is described as follows: Binding affinity to HIV-1NL4-3 15N-labeled C-terminal domain CA-SP1-NC cleavage site of Gag-Pol protein harboring W184A/M185A mutant expressed in Escherichia coli assessed as HetNOE value at SP1 T239 residues by NMR analysis (reference value: -0.324No_unit).
Experiment [4] can be described thus: Binding affinity to HIV-1NL4-3 15N-labeled C-terminal domain CA-SP1-NC at V221 residue cleavage site of Gag-Pol protein harboring W184A/M185A mutant expressed in Escherichia coli by 1H-15N SOFAST-HMQC spectroscopic analysis. Also noted: species or system Human immunodeficiency virus 1. A digest of the protocol:
as §1

Experiment [5] in a line: Binding affinity to HIV-1NL4-3 15N-labeled C-terminal domain CA-SP1-NC at V238 residue cleavage site of Gag-Pol protein harboring W184A/M185A mutant expressed in Escherichia coli by 1H-15N SOFAST-HMQC spectroscopic analysis. Also noted: species or system Human immunodeficiency virus 1. A digest of the protocol: as §1
Experiment [6] deals with Human immunodeficiency virus 1. In words: Binding affinity to HIV-1NL4-3 15N-labeled C-terminal domain CA-SP1-NC cleavage site of Gag-Pol protein harboring W184A/M185A mutant expressed in Escherichia coli assessed as change in chemical shift perturbation at CA 218 to NC 257 residues by 1H-15N SOFAST-HMQC spectroscopic analysis. An outline of the steps: (§2)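 1H-15N SOFAST-HMQC of 300 μM 15N-labelled CA-CTD(W184A/M185A)-SP1-NC, without and with ligand. Buffer: 25 mM Na acetate pH 6.5, 25 mM NaCl, 0.1 mM ZnCl2, 0.1 mM 2-mercaptoethanol, 10% D2O. Recorded at 303 K, 600 MHz, cryoprobe. Ligand from ~60 mM DMSO-d6 stock. Control sample held protein plus the same DMSO-d6 amount.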

Experiment [7] relates to Human immunodeficiency virus 1. In words: Binding affinity to HIV-1NL4-3 15N-labeled C-terminal domain CA-SP1-NC cleavage site of Gag-Pol protein harboring W184A/M185A mutant expressed in Escherichia coli assessed as change in peak intensity at CA 225 to 229/NC 248 to 251 residues by NMR analysis.
Experiment [8] deals with Human immunodeficiency virus 1. The experiment is described as follows: Binding affinity to HIV-1NL4-3 15N-labeled C-terminal domain CA-SP1-NC cleavage site of Gag-Pol protein harboring W184A/M185A mutant expressed in Escherichia coli assessed as change in peak intensity at CA 218 to NC 257 residues by 1H-15N SOFAST-HMQC spectroscopic analysis. An outline of the steps: as §2

Experiment [9] can be described thus: Binding affinity to HIV-1NL4-3 15N-labeled C-terminal domain CA-SP1-NC at T239 residue cleavage site of Gag-Pol protein harboring W184A/M185A mutant expressed in Escherichia coli by 1H-15N SOFAST-HMQC spectroscopic analysis. Also noted: species or system Human immunodeficiency virus 1. An outline of the steps:
as §1

Experiment [10] can be described thus: Binding affinity to HIV-1NL4-3 15N-labeled C-terminal domain CA-SP1-NC at A232 residue cleavage site of Gag-Pol protein harboring W184A/M185A mutant expressed in Escherichia coli by 1H-15N SOFAST-HMQC spectroscopic analysis. Also noted: species or system Human immunodeficiency virus 1. A digest of the protocol: as §1
Experiment [11] has as its system Human immunodeficiency virus 1. In words: Binding affinity to HIV-1NL4-3 15N-labeled C-terminal domain CA-SP1-NC cleavage site of Gag-Pol protein harboring W184A/M185A mutant expressed in Escherichia coli assessed as formation of QVT motif at SP1 232 to 239 residues by NMR analysis.
Experiment [12] can be described thus: Binding affinity to HIV-1NL4-3 15N-labeled C-terminal domain CA-SP1-NC at Q237 residue cleavage site of Gag-Pol protein harboring W184A/M185A mutant expressed in Escherichia coli by 1H-15N SOFAST-HMQC spectroscopic analysis. Also noted: species or system Human immunodeficiency virus 1. An outline of the steps:
as §1

Experiment [13] has as its system Human immunodeficiency virus 1. In words: Binding affinity to HIV-1NL4-3 15N-labeled C-terminal domain CA-SP1-NC cleavage site of Gag-Pol protein harboring W184A/M185A mutant expressed in Escherichia coli assessed as change in resonances at CA 220/225 to 229 and Nc 248 to 253/ 256 residues by 1H-15N SOFAST-HMQC spectroscopic analysis. A digest of the protocol: as §2

Experiment [14] in a line: Binding affinity to HIV-1NL4-3 15N-labeled C-terminal domain CA-SP1-NC at L231 residue cleavage site of Gag-Pol protein harboring W184A/M185A mutant expressed in Escherichia coli by 1H-15N SOFAST-HMQC spectroscopic analysis. On the set-up: species or system Human immunodeficiency virus 1. An outline of the steps:
as §1

A short description of experiment [15]: Binding affinity to HIV-1NL4-3 15N-labeled C-terminal domain CA-SP1-NC at S236 residue cleavage site of Gag-Pol protein harboring W184A/M185A mutant expressed in Escherichia coli by 1H-15N SOFAST-HMQC spectroscopic analysis. Also noted: species or system Human immunodeficiency virus 1. An outline of the steps:
as §1

Experiment [16] is described as follows: Binding affinity to HIV-1NL4-3 15N-labeled C-terminal domain CA-SP1-NC at T257 residue cleavage site of Gag-Pol protein harboring W184A/M185A mutant expressed in Escherichia coli by 1H-15N SOFAST-HMQC spectroscopic analysis. Also noted: species or system Human immunodeficiency virus 1. A digest of the protocol: as §1

`C=C(C)[C@@H]1CC[C@]2(C(=O)NCCN)CC[C@]3(C)[C@@H](CC[C@@H]4[C@@]5(C)CC[C@H](OC(=O)CC(C)(C)C(=O)O)C(C)(C)[C@@H]5CC[C@]43C)[C@@H]12`: the Kd in experiment [1] stood at 235 µM; in experiment [2], 237 µM; in experiment [4], 670 µM; in [5], 204 µM; in experiment [9] it was 52.5 µM; in [10] it was 692 µM. The Kd in [12] worked out at 154 µM; in experiment [14], 678 µM; in experiment [15], 180 µM; in experiment [16] it was 308 µM. In addition, the Activity in [3] is -0.164. In addition, the result in experiment [6], in experiment [7], in experiment [8], in experiment [11] and in experiment [13] was Active.
